Reference: publication PMC12279052 (RSC Advances, 2025)
In brackets after ≈: the same amount, converted by molar mass.

Columns and labels:
[1] = tested on: human hepatocellular carcinoma cell line HepG2; assay: Cell toxicity assay, MTT; format: cell-based
[2] = tested on: Cutibacterium acnes ATCC6919; assay: Antibacterial activity, broth dilution MIC; format: cell-based
[3] = tested on: human lung cancer cell line A549; assay: Cell toxicity assay, MTT; format: cell-based
[4] = Density measurement, apparent molar volume at infinite dilution in water; format: physicochemical; conditions: aqueous solution
Procedure, shortened: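 Solution density was measured with a vibrating-tube densitometer calibrated with dry air and double-distilled water, with Peltier temperature control at ±0.01 K and density uncertainty 2.0 × 10−4 g cm−3. Apparent molar volumes were computed versus molality. Infinite-dilution values came from the Redlich–Mayer equation with empirical parameters Sv and Bv.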

[5] = Steady-state fluorescence with pyrene probe; format: physicochemical; conditions: 298.15 K; for cmc: Fluorescence (pyrene I1/I3), water; for N agg (aggregation number): ST = 2.5 cmc, fluorescence quenching with CPC
Procedure, shortened: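 Pyrene (1 μM) served as probe at 298.15 K. Excitation was 335 nm, emission 355–650 nm, slits 2.5 nm, 700 V, 240 nm min−1, in a 1 cm quartz cuvette. cmc came from a Boltzmann fit of I1/I3 (373/384 nm). For Nagg, test compound at 2.5 cmc was quenched with cetylpyridinium chloride at 0.2–1.0 × 10−4 mol dm−3, and Nagg was derived from linear ln(I0/I) versus [Q].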

[6] = tested on: Staphylococcus aureus ATCC29213; assay: Antibacterial activity, broth dilution MIC; format: cell-based; conditions: S. aureus, n = 3
[7] = tested on: Escherichia coli ATCC25922; assay: Antibacterial activity, broth dilution MIC; format: cell-based
[8] = Octanol–water partition coefficient, shake-flask method; format: physicochemical
Procedure, shortened: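 Shake-flask partitioning was run at 25 and 37 °C in water, SGF (pH 1.2), SIF (pH 6.8) or SBF (pH 7.4). Fluids were prepared per USP without enzyme and pre-saturated with n-octanol (24 h shaking, 24 h separation). Test compound in buffer-saturated octanol (5 mL) was shaken 24 h with 5 mL octanol-saturated buffer, then centrifuged 10 min. The octanol phase was read by UV at 200 nm, and log Ko/w = log Co/(C−Co).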

[9] = Aggregation in water by electrical conductivity; format: physicochemical; conditions: for cmc: conductivity, water; for ionization degree α: micelle (cmc); for ΔG^0m / ΔH^0m / ΔS^0m / −TΔS^0m: micellization (cmc)
Procedure, shortened: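 Conductivity of aqueous test compound solutions was measured with a digital conductivity meter and electrode, calibrated against standard KCl, with a thermostat holding ±0.02 K and ±3% relative uncertainty. cmc and cac were taken from the break points, found by fitting the Aguiar equation. α came from the ratio of post- to pre-transition slopes (A2/A1), and micellization thermodynamic functions from the mass action model.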

[10] = Thermal stability by TG/DTG; format: physicochemical; conditions: first decomposition process, 10 K min^−1, argon
Procedure, shortened: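 Simultaneous thermal analysis ran from 30–500 °C at 10 K min−1 on 3–5 mg sample in an Al2O3 crucible, with α-Al2O3 as reference. Argon served as protective gas at 20 mL min−1 and as purge gas at 60 mL min−1.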

[11] = tested on: Candida albicans ATCC10231; assay: Antimicrobial activity, broth dilution MIC; format: cell-based
[12] = Conductivity in low concentration region; format: physicochemical; conditions: in water
Procedure, shortened: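 Conductivity of aqueous test compound solutions was measured at each temperature in double-distilled deionized water (0.8 − 1.0 × 10−4 S m−1 at 298.15 K). The digital meter and electrode were calibrated with standard KCl, and the thermostat held ±0.02 K; relative standard uncertainty was ±3%.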

[13] = pH = 7.0 (ultrapure water), 25 °C
[14] = pH = 7.0 (ultrapure water), 37 °C

CCCCCCC(=O)O.O=C1CCC[C@@H]2[C@H]3CCCN4CCC[C@@H](CN12)[C@@H]34 [[Mat][C7]]
IC50 ([1]; HepG2, MTT, 24 h, n = 3): 4.47 mM
MIC ([2]; C. acnes, n = 3): 66.0 mM
IC50 ([3]; A549, MTT, 24 h, n = 3): 14 mM
Apparent molar volume at infinite dilution V^0 2,φ ([4]; 293.15 K): 321.56 ± 0.09 cm^3 mol^−1
Apparent molar volume at infinite dilution V^0 2,φ ([4]; 298.15 K): 323.31 ± 0.11 cm^3 mol^−1
Apparent molar volume at infinite dilution V^0 2,φ ([4]; 303.15 K): 324.72 ± 0.10 cm^3 mol^−1
Apparent molar volume at infinite dilution V^0 2,φ ([4]; 308.15 K): 326.82 ± 0.20 cm^3 mol^−1
cmc [5]: 0.00554 mol/kg
N agg (aggregation number) [5]: 25
MIC [6]: 132.1 mM
MIC ([7]; E. coli, n = 3): 33.0 mM
Log K o/w ([8]; pH = 1.2 (SGF), 25 °C): −0.36
Log K o/w ([8]; pH = 1.2 (SGF), 37 °C): 0.07
Log K o/w ([8]; pH = 6.8 (SIF), 25 °C): 0.01
Log K o/w ([8]; pH = 6.8 (SIF), 37 °C): 0.25
Log K o/w [8, 13]: 0.42
Log K o/w [8, 14]: 0.69
Log K o/w ([8]; pH = 7.4 (SBF), 25 °C): 0.83
Log K o/w ([8]; pH = 7.4 (SBF), 37 °C): 1.01
cmc ([9]; 293.15 K): 0.00511 mol/kg
cmc ([9]; 298.15 K): 0.00524 mol/kg
cmc ([9]; 303.15 K): 0.00536 mol/kg
cmc ([9]; 308.15 K): 0.00549 mol/kg
cmc ([9]; 313.15 K): 0.00558 mol/kg
ionization degree α ([9]; 293.15 K): 0.8986
ionization degree α ([9]; 298.15 K): 0.8976
ionization degree α ([9]; 303.15 K): 0.8989
ionization degree α ([9]; 308.15 K): 0.8927
ionization degree α ([9]; 313.15 K): 0.8987
ΔG^0m ([9]; 293.15 K): -5.961 kcal/mol
ΔH^0m ([9]; 293.15 K): -0.956 kcal/mol
ΔS^0m ([9]; 293.15 K): 71.43 J mol^−1 K^−1
−TΔS^0m ([9]; 293.15 K): -5.005 kcal/mol
ΔG^0m ([9]; 298.15 K): -6.054 kcal/mol
ΔH^0m ([9]; 298.15 K): -0.92 kcal/mol
ΔS^0m ([9]; 298.15 K): 72.03 J mol^−1 K^−1
−TΔS^0m ([9]; 298.15 K): -5.134 kcal/mol
ΔG^0m ([9]; 303.15 K): -6.133 kcal/mol
ΔH^0m ([9]; 303.15 K): -0.88 kcal/mol
ΔS^0m ([9]; 303.15 K): 72.51 J mol^−1 K^−1
−TΔS^0m ([9]; 303.15 K): -5.253 kcal/mol
ΔG^0m ([9]; 308.15 K): -6.252 kcal/mol
ΔH^0m ([9]; 308.15 K): -0.839 kcal/mol
ΔS^0m ([9]; 308.15 K): 73.51 J mol^−1 K^−1
−TΔS^0m ([9]; 308.15 K): -5.413 kcal/mol
ΔG^0m ([9]; 313.15 K): -6.31 kcal/mol
ΔH^0m ([9]; 313.15 K): -0.786 kcal/mol
ΔS^0m ([9]; 313.15 K): 73.80 J mol^−1 K^−1
−TΔS^0m ([9]; 313.15 K): -5.523 kcal/mol
T onset (onset decomposition temperature) [10]: 185.5 °C
MIC ([11]; C. albicans, n = 3): 66.0 mM
Association constant KA ([12]; 298.15 K): 6.11 ± 0.61 dm^3 mol^−1
Limiting molar conductivity Λ0 ([12]; 298.15 K): 47.78 ± 0.03 S cm^2 mol^−1
Association constant KA ([12]; 303.15 K): 3.91 ± 0.48 dm^3 mol^−1
Limiting molar conductivity Λ0 ([12]; 303.15 K): 52.96 ± 0.03 S cm^2 mol^−1
Association constant KA ([12]; 308.15 K): 1.53 ± 0.37 dm^3 mol^−1
Limiting molar conductivity Λ0 ([12]; 308.15 K): 59.37 ± 0.03 S cm^2 mol^−1

CCCCCCCCC(=O)O.O=C1CCC[C@@H]2[C@H]3CCCN4CCC[C@@H](CN12)[C@@H]34 [[Mat][C9]]
IC50 ([1]; HepG2, MTT, 24 h, n = 3): 2.12 mM
MIC ([2]; C. acnes, n = 3): 3.84 mM
IC50 ([3]; A549, MTT, 24 h, n = 3): 3.15 mM
Apparent molar volume at infinite dilution V^0 2,φ ([4]; 293.15 K): 353.45 ± 0.11 cm^3 mol^−1
Apparent molar volume at infinite dilution V^0 2,φ ([4]; 298.15 K): 355.41 ± 0.17 cm^3 mol^−1
Apparent molar volume at infinite dilution V^0 2,φ ([4]; 303.15 K): 357.32 ± 0.16 cm^3 mol^−1
Apparent molar volume at infinite dilution V^0 2,φ ([4]; 308.15 K): 360.15 ± 0.14 cm^3 mol^−1
cmc [5]: 0.00461 mol/kg
N agg (aggregation number) [5]: 64
MIC [6]: 7.7 mM
MIC ([7]; E. coli, n = 3): 30.7 mM
Log K o/w ([8]; pH = 1.2 (SGF), 25 °C): −0.33
Log K o/w ([8]; pH = 1.2 (SGF), 37 °C): 0.14
Log K o/w ([8]; pH = 6.8 (SIF), 25 °C): 0.02
Log K o/w ([8]; pH = 6.8 (SIF), 37 °C): 0.34
Log K o/w [8, 13]: 0.68
Log K o/w [8, 14]: 0.81
Log K o/w ([8]; pH = 7.4 (SBF), 25 °C): 0.96
Log K o/w ([8]; pH = 7.4 (SBF), 37 °C): 1.12
cmc ([9]; 293.15 K): 0.00449 mol/kg
cmc ([9]; 298.15 K): 0.00459 mol/kg
cmc ([9]; 303.15 K): 0.00467 mol/kg
cmc ([9]; 308.15 K): 0.00475 mol/kg
cmc ([9]; 313.15 K): 0.00483 mol/kg
ionization degree α ([9]; 293.15 K): 0.8848
ionization degree α ([9]; 298.15 K): 0.8890
ionization degree α ([9]; 303.15 K): 0.8957
ionization degree α ([9]; 308.15 K): 0.8931
ionization degree α ([9]; 313.15 K): 0.8922
ΔG^0m ([9]; 293.15 K): -6.121 kcal/mol
ΔH^0m ([9]; 293.15 K): -0.805 kcal/mol
ΔS^0m ([9]; 293.15 K): 75.88 J mol^−1 K^−1
−TΔS^0m ([9]; 293.15 K): -5.315 kcal/mol
ΔG^0m ([9]; 298.15 K): -6.188 kcal/mol
ΔH^0m ([9]; 298.15 K): -0.767 kcal/mol
ΔS^0m ([9]; 298.15 K): 76.06 J mol^−1 K^−1
−TΔS^0m ([9]; 298.15 K): -5.421 kcal/mol
ΔG^0m ([9]; 303.15 K): -6.243 kcal/mol
ΔH^0m ([9]; 303.15 K): -0.727 kcal/mol
ΔS^0m ([9]; 303.15 K): 76.13 J mol^−1 K^−1
−TΔS^0m ([9]; 303.15 K): -5.516 kcal/mol
ΔG^0m ([9]; 308.15 K): -6.348 kcal/mol
ΔH^0m ([9]; 308.15 K): -0.686 kcal/mol
ΔS^0m ([9]; 308.15 K): 76.88 J mol^−1 K^−1
−TΔS^0m ([9]; 308.15 K): -5.662 kcal/mol
ΔG^0m ([9]; 313.15 K): -6.446 kcal/mol
ΔH^0m ([9]; 313.15 K): -0.643 kcal/mol
ΔS^0m ([9]; 313.15 K): 77.53 J mol^−1 K^−1
−TΔS^0m ([9]; 313.15 K): -5.803 kcal/mol
T onset (onset decomposition temperature) [10]: 196.3 °C
MIC ([11]; C. albicans, n = 3): 0.96 mM
Association constant KA ([12]; 298.15 K): 6.74 ± 0.44 dm^3 mol^−1
Limiting molar conductivity Λ0 ([12]; 298.15 K): 47.11 ± 0.02 S cm^2 mol^−1
Association constant KA ([12]; 303.15 K): 4.14 ± 0.68 dm^3 mol^−1
Limiting molar conductivity Λ0 ([12]; 303.15 K): 52.90 ± 0.04 S cm^2 mol^−1
Association constant KA ([12]; 308.15 K): 1.72 ± 1.03 dm^3 mol^−1
Limiting molar conductivity Λ0 ([12]; 308.15 K): 59.10 ± 0.07 S cm^2 mol^−1

O=C1CCC[C@@H]2[C@H]3CCCN4CCC[C@@H](CN12)[C@@H]34 [Matrine, reference compound]
IC50 ([1]; Homo sapiens, HepG2, 24 h): 4.27 mM
MIC ([2]; Cutibacterium acnes, ATCC6919): 50.3 mM (≈ 12.5 mg/mL)
IC50 ([3]; Homo sapiens, A549, 24 h): 11.8 mM
MIC ([7]; Escherichia coli, ATCC25922): 50.3 mM (≈ 12.5 mg/mL)
MIC ([11]; Candida albicans, ATCC10231): 25.2 mM (≈ 6.26 mg/mL)
